Source: ChEMBL document CHEMBL4715780, “Biological evaluation of tetracationic compounds based on two 1,4-diazabicyclo[2.2.2]octane moieties connected by different linkers” (Bioorg Med Chem, 2016)
Values after ≈ are worked out from the molar mass of the structure shown.

What was measured:
Influenza A virus = assay: Antiviral activity against Influenza A virus (A/Puerto Rico/8/34 (H1N1) infected in MDCK cells assessed as decrease in viral titer preincubated for 1 hr followed by viral infection and cultivated for 48 hrs followed by supernatant transferred to chicken erythrocyte for 1 hr followed by measuring ability to cause positive hemagglutination; format: functional, organism-based; settings: A/Puerto Rico/8/1934(H1N1)
Method in brief: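 MDCK monolayers in MEM were pre-incubated with compound for 1 h at 37 °C, then infected with 10-fold virus dilutions (10⁻¹–10⁻⁶) and held 48 h at 37 °C, 5% CO₂. Supernatant was mixed with an equal volume of 1% chicken erythrocytes, 60 min at room temperature. Titre was taken from the highest dilution giving full agglutination (log₁₀ EID₅₀). Triplicate per concentration.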

[1] = Selectivity index, ratio of CC50 for MDCK cells to EC50 for Influenza A virus (A/Puerto Rico/8/34 (H1N1)) infected in MDCK cells; format: toxicity, cell-based; settings: dog, read-out: Ratio CC50/EC50
Method in brief: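 Ratio of CC₅₀ to EC₅₀, both in MDCK cells, with cytotoxicity run in parallel with the antiviral assay. EC₅₀ is the concentration halving virus production (0.3 log₁₀ EID₅₀ titre drop). It was obtained after 1 h compound pre-incubation, infection, 48 h at 37 °C, and hemagglutination read-out with 1% chicken erythrocytes.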

[2] = Cytotoxicity against MDCK cells assessed as cell death incubated for 48 hrs by MTT assay; format: cell-based, Canis lupus familiaris; settings: dog
Staphylococcus aureus [3] = assay: Antibacterial activity against […] Staphylococcus aureus ATCC 25923 assessed as bacterial growth inhibition by CLSI protocol based serial microdilution method; format: functional
Candida albicans [4] = assay: Antifungal activity against Candida albicans CEMTC 34 assessed as concentration required to inhibit visible growth by CLSI protocol based serial microdilution method; format: functional
Method in brief: (§1)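 Candida albicans grown in Sabouraud dextrose broth with two-fold serial compound dilutions from water stocks; final inoculum about 5 × 10⁵ CFU/mL. Incubated at 37 °C with orbital shaking (580 rpm). MIC is the lowest concentration preventing growth, by absorbance at 595 nm. MFC is the lowest concentration with no visible growth. Duplicates in two separate experiments.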

Salmonella typhimurium [5] = assay: Antibacterial activity against Salmonella enterica ATCC 14028 assessed as concentration required to inhibit visible growth by CLSI protocol based serial microdilution method; format: functional, Salmonella enterica subsp. enterica serovar Typhimurium
Escherichia coli [6] = assay: Antibacterial activity against Escherichia coli ATCC 25922 assessed as concentration required to inhibit visible growth by CLSI protocol based serial microdilution method; format: functional
Proteus vulgaris [7] = assay: Antibacterial activity against Proteus vulgaris ATCC 6380 assessed as bacterial growth inhibition by CLSI protocol based serial microdilution method; format: functional
Enterococcus faecalis [8] = assay: Antibacterial activity against Enterococcus faecalis ATCC 51299 assessed as bacterial growth inhibition by CLSI protocol based serial microdilution method; format: functional
Pseudomonas aeruginosa [9] = assay: Antibacterial activity against Pseudomonas aeruginosa ATCC 9027 assessed as bacterial growth inhibition by CLSI protocol based serial microdilution method; format: functional
Candida albicans [10] = assay: Antifungal activity against Candida albicans CEMTC 34 assessed as fungal growth inhibition by CLSI protocol based serial microdilution method; format: functional; method in brief: as §1
Enterococcus faecalis [11] = assay: Antibacterial activity against Enterococcus faecalis ATCC 51299 assessed as concentration required to inhibit visible growth by CLSI protocol based serial microdilution method; format: functional
Proteus vulgaris [12] = assay: Antibacterial activity against Proteus vulgaris ATCC 6380 assessed as concentration required to inhibit visible growth by CLSI protocol based serial microdilution method; format: functional
Salmonella typhimurium [13] = assay: Antibacterial activity against Salmonella enterica ATCC 14028 assessed as bacterial growth inhibition by CLSI protocol based serial microdilution method; format: functional, Salmonella enterica subsp. enterica serovar Typhimurium
Citrobacter freundii [14] = assay: Antibacterial activity against Citrobacter freundii ATCC 8090 assessed as concentration required to inhibit visible growth by CLSI protocol based serial microdilution method; format: functional
Pseudomonas aeruginosa [15] = assay: Antibacterial activity against Pseudomonas aeruginosa ATCC 9027 assessed as concentration required to inhibit visible growth by CLSI protocol based serial microdilution method; format: functional
Escherichia coli [16] = assay: Antibacterial activity against Escherichia coli ATCC 25922 assessed as bacterial growth inhibition by CLSI protocol based serial microdilution method; format: functional
Staphylococcus aureus [17] = assay: Antibacterial activity against […] Staphylococcus aureus ATCC 25923 assessed as concentration required to inhibit visible growth by CLSI protocol based serial microdilution method; format: functional
Citrobacter freundii [18] = assay: Antibacterial activity against Citrobacter freundii ATCC 8090 assessed as bacterial growth inhibition by CLSI protocol based serial microdilution method; format: functional
[19] = Cytotoxicity against human MCF7 cells assessed as reduction in cell viability measured after 24 hrs by MTT assay; format: cell-based
Method in brief: (§2)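 HEK293T or MCF-7 cells in IMDM with 10% FBS, seeded at 20,000 per well and grown overnight. Compounds at […] in fresh medium for 24 h at 37 °C, 5% CO₂. MTT then added for 4 h, precipitate dissolved overnight in SDS-HCl, absorbance read at 570 nm. Viability expressed relative to untreated cells, giving CC₅₀. Duplicate wells, at least two independent repeats.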

[20] = Cytotoxicity against HEK293T cells assessed as reduction in cell viability measured after 24 hrs by MTT assay; format: cell-based, HEK-293T; settings: human; method in brief: as §2

| Compound | EC50 (Influenza A virus) [µg/mL] | selectivity ratio [1] | CC50 at 48 h [2] [µg/mL] | MIC (Staphylococcus aureus [3]) [µg/mL] | MFC (Candida albicans [4]) [µg/mL] | MBC (Salmonella typhimurium [5]) [µg/mL] | MBC (Escherichia coli [6]) [µg/mL] | MIC (Proteus vulgaris [7]) [µg/mL] | MIC (Enterococcus faecalis [8]) [µg/mL] | MIC (Pseudomonas aeruginosa [9]) [µg/mL] | MIC (Candida albicans [10]) [µg/mL] | MBC (Enterococcus faecalis [11]) [µg/mL] | MBC (Proteus vulgaris [12]) [µg/mL] | MIC (Salmonella typhimurium [13]) [µg/mL] | MBC (Citrobacter freundii [14]) [µg/mL] | MBC (Pseudomonas aeruginosa [15]) [µg/mL] | MIC (Escherichia coli [16]) [µg/mL] | MBC (Staphylococcus aureus [17]) [µg/mL] | MIC (Citrobacter freundii [18]) [µg/mL] | further results |
| --- | --- | --- | --- | --- | --- | --- | --- | --- | --- | --- | --- | --- | --- | --- | --- | --- | --- | --- | --- | --- |
| CCOC(=O)C1=C[C@@H](OC(CC)CC)[C@H](NC(C)=O)[C@@H](N)C1 [OSELTAMIVIR] | 0.3 (≈ 0.96 µM) | 1000 | 300 (≈ 960 µM) | – | – | – | – | – | – | – | – | – | – | – | – | – | – | – | – | – |
| CCCCCCCCCCCC[N+]12CC[N+](Cc3cccc(-c4ccccc4C[N+]45CC[N+](CCCCCCCCCCCC)(CC4)CC5)c3)(CC1)CC2 | – | – | – | 0.6 | 6.3 | 3.1 | 3.1 | 50 | 0.8 | 3.1 | 1.6 | 1.6 | 100 | 1.6 | 1.6 | 6.3 | 1.6 | 1.2 | 1.6 | – |
| O=C(O)c1cn(C2CC2)c2cc(N3CCNCC3)c(F)cc2c1=O [CIPROFLOXACIN] | – | – | – | – | – | – | – | – | – | – | – | – | – | – | – | – | – | – | – | CC50 at 24 h [19]: 60 µg/mL (≈ 181 µM); CC50 at 24 h [20]: > 60 µg/mL |
| CCCCCCCCCCCC[N+]12CC[N+](CCCCCCCC[N+]34CC[N+](CCCCCCCCCCCC)(CC3)CC4)(CC1)CC2 | 2.2 | 2 | 4.5 | 0.6 | 12.5 | 6.3 | 3.1 | 100 | 1.6 | 3.1 | 6.3 | 1.6 | > 100 | 3.1 | 6.3 | 6.3 | 1.6 | 1.6 | 3.1 | – |
| CCCCCCCCCCCC[N+]12CC[N+](Cc3nnn(CCCCC(=O)OC)c3C[N+]34CC[N+](CCCCCCCCCCCC)(CC3)CC4)(CC1)CC2.[Cl-].[Cl-].[Cl-].[Cl-] | > 11 | < 2 | 20.6 | 1.6 | 12.5 | 3.1 | 3.1 | 100 | 1.6 | 6.3 | 6.3 | 3.1 | > 100 | 3.1 | 3.1 | 12.5 | 3.1 | 3.1 | 1.6 | – |
